Assay outcomes: PubChem, PCMD
A selection: hits, their analogues and other compounds. The true share with any hit is near 1.1%.
Yeast tox: Inhibitors of S. cerevisiae growth, toxicity. S. cerevisiae wild-type growth, A595 turbidity, 16 h. growth inhibition, % at 25 µM (by protocol). 30,000 compounds, 0.3% hits. AID 685;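 active = mutant and wild-type yeast strains alike exhibit over 30% growth inhibition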;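 also: 0% = untreated cell controls and 100% = YPD media blanks without cells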
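System – wild-type and eIF2Bepsilon-R284H mutant S. cerevisiae, screened separately · Measured by – absorbance at 595 nm (turbidity) · Timing – 16 h compound exposure during growth at 30 °C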
Yeast eIF2B: modulators of yeast eIF2B activity; 27,000 compounds, 0.91% hits; inhibition, % at 25 µM (by protocol); AID 688; S. cerevisiae eIF2B-epsilon R284H, GCN4-lacZ luminescence;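 active = mutant luminescence inhibited past about 50% while wild type luminescence and mutant growth stay under set limits, limit read from the data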
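Times: 16 h growth with compound at 30 °C, 90 min Beta-Glo step; Assay system: yeast eIF2B-epsilon R284H mutant carrying GCN4–beta-galactosidase fusion; Measure: % inhibition of reporter signal and growth versus controls; Dosing: one concentration, 25 µM, 0.25% DMSO; Buffer or medium: YPD yeast growth medium; Measured by: Beta-Glo luminescence plus absorbance at 595 nm.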
* = called active by the depositor.

How did Cc1cc(/C=N/n2cnnc2)c(C)n1-c1ccccc1 do in these assays?
Yeast tox: 12.7

What do the screens show for `Cc1ccnc2nc(C(=O)Nc3ccc(N4CCOCC4)cc3)nn12`?
Yeast tox: 23.7; Yeast eIF2B: 52.6*

Results for COc1ccc2cc3c(N)c(C(=O)N4CCCC4)sc3nc2c1 ?
Yeast tox: 32.6; Yeast eIF2B: 54.3*

What do the screens show for `COc1ccc(Cl)cc1-n1c(N)c(C(N)=O)sc1=S`?
Yeast tox: 7.9; Yeast eIF2B: 52.8*

Results for Cc1cc(C)n(-c2nc3c(c(=O)n(C)c(=O)n3C)n2CC(O)COc2ccccc2C)n1 (stereo not drawn) ?
Yeast tox: 4.0; Yeast eIF2B: 26.6

Results for COc1ccc(C2CC(c3cccs3)=Nc3ccccc3S2)cc1 (stereo not drawn) ?
Yeast tox: 0.8; Yeast eIF2B: 15.2

What do the screens show for `Cc1ccc(-n2c(N)c(C(N)=O)sc2=S)c(C)c1`?
Yeast tox: 5.5; Yeast eIF2B: -13.4

Results for O=C(Nc1ccc(N2CCOCC2)cc1)c1ccncc1 ?
Yeast eIF2B: -13.1

How did COc1cccc(CSc2nnc(-c3ccco3)n2C)c1 do in these assays?
Yeast tox: 3.1; Yeast eIF2B: 1.4

What do the screens show for `CC1=C(C#N)c2nc(N)c(C#N)c(C)c2/C1=C\c1ccccc1`?
Yeast tox: 53.2*; Yeast eIF2B: 36.1

How did CCn1c(NCc2ccccc2Cl)nc2ccccc21 do in these assays?
Yeast tox: 4.8; Yeast eIF2B: 18.7

What do the screens show for `Cc1ccc(SCCCCN2C(=O)NC(C)(C)C2=O)cc1`?
Yeast tox: -1.9; Yeast eIF2B: -16.4

Results for CCCCCOC(=O)c1cc(=O)[nH]c2ccccc12 ?
Yeast tox: 15.0; Yeast eIF2B: 12.6

Results for Cc1cc(C)c(C(=O)C2OC(=O)C(C)(C)C(=O)C2(C)C)c(C)c1 (stereo not drawn) ?
Yeast tox: -1.9

How did O=C1CNC(=O)N1Cc1ccc(Br)cc1 do in these assays?
Yeast tox: -8.9; Yeast eIF2B: 51.0*

What do the screens show for `Cc1ccc2nc3sc(C(=O)N4CCOCC4)c(N)c3cc2c1`?
Yeast tox: -3.8

What do the screens show for `CCC1SC2=NC(C)=C(C(=O)OC)C(c3cccs3)N2C1=O` (stereo not drawn)?
Yeast tox: 12.9; Yeast eIF2B: 16.6

What do the screens show for `CCOc1ccc2[nH]c(=O)c(CN(CCO)C(=O)CC)cc2c1`?
Yeast tox: -3.1; Yeast eIF2B: 10.8

Results for CCOC(=O)C(O)(CC(=O)c1ccc(OC)cc1)C(F)(F)F (stereo not drawn) ?
Yeast tox: 11.3

What do the screens show for `O=C(C1CCCN(Cc2ccccc2)C1)N1CCCCC1` (stereo not drawn)?
Yeast tox: 9.6; Yeast eIF2B: 11.6

What do the screens show for `CCCOc1ccc2ccccc2c1/C=N/n1c(C)nnc1-n1nc(C)cc1C`?
Yeast tox: 28.8; Yeast eIF2B: 15.8

Results for COc1ccc(OC)c(C2=Nn3c(nnc3-c3cccc(OC(C)C)c3)SC2)c1 ?
Yeast tox: -20.8; Yeast eIF2B: 59.9*

What do the screens show for `N#CC1=C(N)N2C(=C(C#N)C1c1ccccc1)Sc1ccccc12` (stereo not drawn)?
Yeast tox: 7.2; Yeast eIF2B: 13.8

What do the screens show for `CCc1ccc(NC(=O)CCn2ccnc2C)cc1`?
Yeast tox: -11.5

How did O=C(OCCn1cncn1)c1cc2ccccc2oc1=O do in these assays?
Yeast tox: -4.7; Yeast eIF2B: 59.2*

What do the screens show for `CCCC(C)C1C(C#N)=C(N)Oc2cc(C)oc(=O)c21` (stereo not drawn)?
Yeast eIF2B: -28.7

What do the screens show for `Oc1cc(Cc2ccccc2)cnc1CN1CCCCC1`?
Yeast tox: -15.4; Yeast eIF2B: 56.3*

How did O=C(Nc1cccnc1)c1cc2nc(C3CC3)cc(C(F)(F)F)n2n1 do in these assays?
Yeast tox: 4.2; Yeast eIF2B: -0.5

Results for Cc1ccc(CN(CC2CCCO2)C(=O)CN2C(=O)C(C(C)C)Oc3ccccc32)o1 (stereo not drawn) ?
Yeast tox: 15.7; Yeast eIF2B: 58.9*

Results for CCC(=O)N(Cc1cc(=O)[nH]c2ccccc12)c1cccc(C)c1 ?
Yeast tox: -20.3; Yeast eIF2B: 51.2*

How did COC(=O)[C@H](CC(C)C)NC(=O)NC1CCCCC1C (stereo partly drawn) do in these assays?
Yeast tox: 4.7; Yeast eIF2B: 8.7

How did CCC(C)(C)n1nnnc1C(c1cc(OC)ccc1OC)N1CCC(C(N)=O)CC1 (stereo not drawn) do in these assays?
Yeast tox: -2.6; Yeast eIF2B: -23.8

How did N#CC(C(=O)OC1CCCCC1)c1nc2ccccc2nc1N1CCOCC1 (stereo not drawn) do in these assays?
Yeast tox: -12.9; Yeast eIF2B: 51.4*

How did CCn1c(CNc2nc3ccccc3n2C(C)C)nc2ccccc21 do in these assays?
Yeast tox: 8.3; Yeast eIF2B: 53.2*

Results for CSc1ccccc1C(=O)NCC1CCCO1 (stereo not drawn) ?
Yeast tox: 13.2

What do the screens show for `Cc1nc2ccc(-c3ccccc3)cc2o1`?
Yeast tox: 32.4*; Yeast eIF2B: 4.7

What do the screens show for `COc1ccc(-c2nnc3n2N=C(C)CS3)cc1OC`?
Yeast tox: -7.6; Yeast eIF2B: 26.0

How did CC(C)CN1C(=S)SC(C)(C)C1n1oc(=O)n(-c2ccc(Cl)cc2)c1=O (stereo not drawn) do in these assays?
Yeast tox: 12.8; Yeast eIF2B: 9.4

Results for Cc1c(NC(=O)C(C)N2CC(C)OC(C)C2)c(=O)n(-c2ccccc2)n1C (stereo not drawn) ?
Yeast tox: 8.4; Yeast eIF2B: 24.8

How did CC(C)CNC(=O)c1cc2nc(C3CC3)cc(C(F)(F)F)n2n1 do in these assays?
Yeast tox: 8.9; Yeast eIF2B: 56.8*

How did Cc1nc(N)c(C#N)c(-c2ccccc2)c1C do in these assays?
Yeast tox: 17.3; Yeast eIF2B: 20.6

What do the screens show for `CCOc1ccc(C2C(C#N)=C(N)N3C(=C2C#N)Sc2ccccc23)cc1` (stereo not drawn)?
Yeast tox: 0.3; Yeast eIF2B: 53.5*

How did Cc1ccn(C(=O)c2cc3ccccc3oc2=O)n1 do in these assays?
Yeast tox: 2.6; Yeast eIF2B: 17.7

How did CC(C)[C@H](NC(=O)OC(C)(C)C)C(=O)N/N=C/c1cccc2nccnc12 do in these assays?
Yeast tox: 13.8; Yeast eIF2B: -18.2

What do the screens show for `Cc1cc(-c2nc3ccccc3o2)c2ccccc2n1`?
Yeast tox: -5.6; Yeast eIF2B: 4.7

Results for CCC(CC)COC(=O)C(C#N)c1nc2ccccc2nc1N1CCOCC1 (stereo not drawn) ?
Yeast tox: 12.2; Yeast eIF2B: 14.0

How did CC(C)C1Oc2ccccc2N(CC(=O)N(Cc2ccccn2)CC2CCCO2)C1=O (stereo not drawn) do in these assays?
Yeast tox: -2.2; Yeast eIF2B: 58.9*

How did Brc1ccc(CN2CCSCC2)cc1 do in these assays?
Yeast tox: 8.8; Yeast eIF2B: 10.8

Results for O=C(CN(CC1CCCO1)C(=O)CCC(=O)Nc1ccccn1)NCc1ccccc1 (stereo not drawn) ?
Yeast tox: 24.7; Yeast eIF2B: -9.1

How did Cc1cc(/C=N/n2cnnc2)c(C)n1-c1ccc(OCc2ccc(Cl)cc2Cl)cc1 do in these assays?
Yeast tox: 62.3*; Yeast eIF2B: 1.4
